pIC50: −log10 of the molar value. The source made the active and inactive calls. The calls are words filed in the database; no cut-off is given here.
How the values were obtained:
THP-1 [1] = experiment: Antiinflammatory activity in human THP1 cells assessed as inhibition of TNFalpha secretion at 1 uM treated 1 hr before LPS challenge measured after 24 hrs by ELISA; type: functional, cell-based
Summary of the method: (§1)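 THP-1 monocytes (RPMI 1640, 10% FBS, 37 °C, 5% CO2) differentiated to macrophages with PMA; pretreated 1 h with test agent at 1 μM in DMSO (0.1% final); LPS (E. coli 0111:B4) 1 μg/mL added, medium collected after 24 h and stored at −80 °C; secreted cytokine quantified by ELISA; vehicle and non-LPS controls; three independent experiments, mean ± SE.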

THP-1 [2] = experiment: Antiinflammatory activity in human THP1 cells assessed as inhibition of IL-1beta secretion at 1 uM treated 1 hr before LPS challenge measured after 24 hrs by ELISA; type: functional, cell-based; summary of the method: as §1
THP-1 [3] = experiment: Cytotoxicity against human THP1 cells after 24 hrs by WST1 assay; type: cell-based; conditions: THP-1, 24 h
Summary of the method: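 THP-1 monocyte suspension (5 × 10^5 cells/mL) exposed to compounds in DMSO, 30 down to 0.37 μM, DMSO 0.1% final; 24 h at 37 °C, 5% CO2; viability by WST-1 reagent; IC50 calculated from viability curves; triplicate, arithmetic mean ± SE.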

[4] = biological target: Transcription factor p65 (Homo sapiens) (UniProt Q04206); experiment: Inhibition of NFkappaB p65 nuclear translocation in LPS-induced human THP1 cells at 1 uM treated 1 hr before LPS challenge measured after 3 hrs using propidium iodide staining by fluorescence microscopic analysis; type: cell-based; conditions: THP-1
Summary of the method: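 PMA-differentiated THP-1 macrophages in serum-free RPMI (5 × 10^5 cells/mL) pretreated 1 h at 1 μM, then LPS 1 μg/mL final for 3 h; acetone-fixed, BSA-blocked, rabbit anti-p65 overnight at 4 °C, FITC anti-rabbit IgG 1 h, nuclei counterstained with propidium iodide 0.5 μg/mL; p65/nuclear colocalization viewed by fluorescence microscopy; three independent experiments.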

A2780 = experiment: Cytotoxicity against human A2780 cells; type: cell-based
THP-1 [5] = experiment: Ratio of prednisone to compound for antiinflammatory activity in human THP1 cells assessed as inhibition of TNFalpha secretion at 1 uM treated 1 hr before LPS challenge measured after 24 hrs by ELISA; type: functional

Sequence of Transcription factor p65 (Homo sapiens) (Q04206 whole entry): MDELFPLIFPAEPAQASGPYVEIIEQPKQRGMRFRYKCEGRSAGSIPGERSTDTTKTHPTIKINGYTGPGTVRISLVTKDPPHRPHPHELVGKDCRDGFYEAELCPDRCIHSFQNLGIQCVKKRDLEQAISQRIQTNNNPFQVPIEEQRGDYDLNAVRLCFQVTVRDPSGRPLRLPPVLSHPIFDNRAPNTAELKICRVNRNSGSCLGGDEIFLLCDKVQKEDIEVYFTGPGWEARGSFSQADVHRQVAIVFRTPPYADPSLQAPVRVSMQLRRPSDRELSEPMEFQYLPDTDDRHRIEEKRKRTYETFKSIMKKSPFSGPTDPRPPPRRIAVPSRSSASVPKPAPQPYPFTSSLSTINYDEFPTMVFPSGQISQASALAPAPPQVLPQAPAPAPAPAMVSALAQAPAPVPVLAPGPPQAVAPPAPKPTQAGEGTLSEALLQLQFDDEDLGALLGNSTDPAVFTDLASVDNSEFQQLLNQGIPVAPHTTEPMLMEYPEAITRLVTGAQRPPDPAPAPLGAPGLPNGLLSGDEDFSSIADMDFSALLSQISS

Row | Structure (SMILES) | inhibition (THP-1 [1]) | inhibition (THP-1 [2]) | pIC50 (THP-1 [3]) | inhibition [4] | pIC50 (A2780) | Ratio (THP-1 [5])
1 | CC1(C)C=Cc2c(O)ccc([C@@H]3CC(=O)c4c(O)cc(O)cc4O3)c2O1 | Active | Active | < 5.00 | Active |  | 
2 | CC1=C[C@@H]2c3c(O)cc(C=O)cc3OC3(c4ccc(O)c5c4OC(C)(C)C=C5)Oc4cc(O)ccc4[C@@H](C1)[C@H]23 (some centres undefined) |  |  | 5.33 |  |  | 
3 | CC(C)=CCc1c(O)ccc(C(=O)[C@@H]2[C@@H](c3ccc(O)cc3O)CC(C)=C[C@H]2c2c(O)cc3c(c2O)C(=O)[C@@H]2Oc4cc(O)ccc4[C@]2(CC=C(C)C)O3)c1O |  |  | 5.40 |  |  | 
4 | CC(C)=CCc1c(O)ccc([C@@]23Oc4cc(O)ccc4[C@@H]4CC(C)=C[C@@H](c5c(O)cc(-c6cc7ccc(O)cc7o6)cc5O2)[C@H]43)c1O |  |  |  |  | 5.92 | 
5 | CC(C)=CCc1c(-c2ccc(O)cc2O)oc2cc3c(c(O)c2c1=O)C=CC(C)(C)O3 [CUDRAFLAVONE B] | Active | inactive | < 5.00 | Active |  | 
6 | CC(C)=CCc1c(-c2ccc(O)cc2O)oc2c(CC=C(C)C)c(O)cc(O)c2c1=O [KUWANON C] | Active | Active | 5.77 |  |  | 
7 | CC(C)=CCC/C(C)=C/Cc1cc(C2CC(=O)c3c(O)cc(O)cc3O2)c(O)cc1O (centres undefined) [KUWANON E] | Active | Active | 5.40 |  |  | 
8 | CC(C)=CCc1c(O)cc(-c2cc3ccc(O)cc3o2)cc1O [MORACIN C] |  | inactive | 5.49 |  |  | 
9 | CC(C)(O)CCc1c(-c2ccc(O)cc2O)oc2c3c(cc(O)c2c1=O)OC(C)(C)C=C3 [MORUSINOL] | Active | Active | 5.37 | Active |  | 2
10 | C[C@@]12C=C(c3c(O)cc(-c4cc5ccc(O)cc5o4)cc3O)C[C@@H](C1)c1ccc(O)cc1O2 [MULBERROFURAN H] |  | inactive | 5.49 | Active |  | 
11 | COc1c(O)cc2oc(-c3cc(O)cc(O)c3)cc2c1C/C=C(\C)CCC=C(C)C [MULBERROFURAN Y] |  | Active | 5.32 |  |  | 

From ChEMBL document CHEMBL3286347, “Evaluation of anti-inflammatory activity of prenylated substances isolated from Morus alba and Morus nigra” (J Nat Prod, 2014)
